Activity calls are given as the source filed them. The calls are words filed in the database; no cut-off is given here.
Legend:
[1] = Displacement of [3H]epibatidine from alpha3beta4* nAChR in calf adrenal P1 membrane after 90 mins by liquid scintillation counting; assay type: cell membranes, Bos taurus
How it was run: (§1)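 Rat forebrain P2, calf adrenal P1 or Torpedo californica electroplax P1 membranes (60 µg protein) with 0.5 nM (±)-[3H]epibatidine in HEPES-salt solution (15 mM HEPES, 120 mM NaCl, 5.4 mM KCl, 0.8 mM MgCl2, 1.8 mM CaCl2) at 22 °C. Run in duplicate. Nonspecific binding defined with 300 µM (−)-nicotine. Filtered on PEI-soaked GF/B filters. Ki derived from IC50 by Cheng-Prusoff, Kd 10 pM.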

[2] = Displacement of [3H]epibatidine from alpha4beta2* nAChR in Sprague-Dawley rat brain P2 membrane after 90 mins by liquid scintillation counting; assay type: tissue-based; how it was run: as §1
[3] = Displacement of [3H]MLA from alpha7* nAChR in Sprague-Dawley rat brain P2 membrane after 180 mins by liquid scintillation counting
[4] = Displacement of [3H]epibatidine from (alpha1)2beta1gammadelta nAChR in electric ray electroplax P1 membrane after 90 mins by liquid scintillation counting; design: species or system Tetronarce californica; how it was run: as §1
Rattus norvegicus = organism: Rattus norvegicus; assay: Displacement of [3H]epibatidine from alpha4beta2* nAChR in Sprague-Dawley rat brain P2 membrane up to 50 uM after 90 mins by liquid scintillation counting; assay type: tissue-based
[5] = Displacement of [3H]MLA from alpha7* nAChR in rat brain membrane; assay type: cell membranes
How it was run: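 Rat brain crude P2 membranes in HEPES-salt solution (15 mM HEPES, 120 mM NaCl, 5.4 mM KCl, 0.8 mM MgCl2, 1.8 mM CaCl2), 22 °C, duplicates. [3H]MLA 2 nM final, 180 min; nonspecific binding with 1 µM MLA. GF/B filtration (1% PEI presoaked), scintillation counting. Nonlinear regression IC50; Ki by Cheng-Prusoff with Kd = 1 nM.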

SMILES	Ki [1]	Ki [2]	Ki [3]	Ki [4]	Activity (Rattus norvegicus)	Ki [5]
C=CCn1cc(CCNC)c2ccccc21	> 10 µM	> 10 µM				
CCCCCCCCn1cc(CC[N+](C)(C)C)c2ccccc21	> 10 µM	0.527 µM				
CCCCCCCCn1cc(CCN(C)C)c2ccccc21	> 10 µM	> 10 µM	> 10 µM	> 10 µM		
CC(C)=CCn1cc(C[N+](C)(C)C)c2ccc(Br)cc21	> 1 µM	0.203 µM	> 1 µM			
CCCCCCCCCCn1cc(CCN(C)C)c2ccccc21	> 10 µM	> 10 µM				
CCCCCCCCCCn1cc(CC[N+](C)(C)C)c2ccccc21	> 10 µM	> 10 µM				
CC(C)=CCn1cc(CCN(C)C)c2ccccc21	1.82 µM	> 10 µM	> 10 µM			
CC(C)=CCn1cc(CC[N+](C)(C)C)c2ccc(Br)cc21	5.33 µM	0.412 µM	1.53 µM	> 10 µM		
CN1CCC[C@H]1c1cccnc1 [NICOTINE]	0.0753 µM	0.00085 µM	0.129 µM			
C=CCn1cc(CC[N+](C)(C)C)c2ccccc21	0.365 µM	0.517 µM	6.8 µM	> 10 µM		
Cn1cc(CC[N+](C)(C)C)c2ccccc21	2.01 µM	> 10 µM	> 10 µM	> 10 µM		
C=CCn1cc(CCN(C)C)c2ccccc21	2.85 µM	> 10 µM	> 10 µM			
CNCCc1cn(CC=C(C)C)c2cc(Br)ccc12 [DEFORMYLFLUSTRABROMINE B]	> 10 µM	> 10 µM			inactive	17 µM
CC(C)=CCn1cc(CC[N+]2(C)CCCC2)c2ccccc21		> 10 µM				
CNCCc1cn(CC=C(C)C)c2ccccc12	> 10 µM	> 10 µM	> 10 µM			
CNCCc1cn(C)c2ccccc12	> 10 µM	> 10 µM				
CC(C)=CCn1cc(CN(C)C)c2ccc(Br)cc21	> 10 µM	1.38 µM				
CN(C)CCc1cn(C)c2ccccc12	3.68 µM	> 10 µM				
CC(C)=CCn1cc(CN(C)C)c2ccccc21	> 10 µM	> 10 µM				
CC(C)=CCn1cc(CC[N+](C)(C)C)c2ccccc21	0.0939 µM	0.136 µM	0.862 µM	2.36 µM		

Further lines, with some results ahead:

Ki [1]	Ki [2]	Ki [3]	SMILES	Ki [4]	Activity (Rattus norvegicus)	Ki [5]
> 10 µM	> 10 µM	> 10 µM	CCCCCCCCCCCCn1cc(CCCN(C)C)c2ccccc21			
> 10 µM	> 10 µM	> 10 µM	CCCCCCCCn1c(C[N+](C)(C)C)cc2ccccc21			
> 10 µM	> 10 µM	> 10 µM	CCCCCCCCCCn1cc(C[N+](C)(C)C)c2ccccc21			
> 10 µM	> 10 µM	> 10 µM	CCCCCCCCCCn1cc(CCC[N+](C)(C)C)c2ccccc21			
> 10 µM	> 10 µM	> 10 µM	CCCCCCCCn1c(CN(C)C)cc2ccccc21			
> 10 µM	> 10 µM	> 10 µM	CCCCCCCCCCn1cc(CCCN(C)C)c2ccccc21			
> 10 µM	> 10 µM	> 10 µM	CCCCCCCCCCCCn1cc(CN(C)C)c2ccccc21			
> 10 µM	0.435 µM	> 10 µM	CC(C)=CCn1cc(C[N+](C)(C)C)c2ccccc21			
> 10 µM	> 10 µM		CCCCCCCCn1cc(CCCN(C)C)c2ccccc21			
> 10 µM	> 10 µM	> 10 µM	CCCCCCCCCCn1cc(CN(C)C)c2ccccc21			
> 10 µM	0.243 µM	> 1 µM	CCCCCCCCn1cc(CCC[N+](C)(C)C)c2ccccc21			
> 10 µM	> 10 µM	> 10 µM	CCCCCCCCn1cc(CN(C)C)c2ccccc21			
> 10 µM	> 10 µM	> 10 µM	CCCCCCCCCCCCn1cc(C[N+](C)(C)C)c2ccccc21			
> 10 µM	> 10 µM		CCCCCCCCCCCCn1cc(CCN(C)C)c2ccccc21			
3.4 µM	0.706 µM	> 5 µM	CCCCCCCCn1cc(C[N+](C)(C)C)c2ccccc21			
> 10 µM	> 10 µM	> 10 µM	CCCCCCCCCCCCn1cc(CCC[N+](C)(C)C)c2ccccc21			
> 10 µM	> 10 µM		CCCCCCCCCCCCn1cc(CC[N+](C)(C)C)c2ccccc21			
